Reference: PubChem BioAssay
Calls of active or inactive are those of the source.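 How the source made its calls, unless noted: active means growth inhibition above a set limit, 3 SD over mean compound inhibition, in both replicates (cut at about 43% in these data); inconclusive means above the limit in only one replicate; inactive means at or below the limit in both replicates.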

Experiment: S. cerevisiae growth inhibition in restrictive medium, OD615, pilot screen, restrictive growth control, yeast lifespan reduction project (AID 706);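 further: modified DeaD lifespan yeast strain shifted to restrictive glucose medium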
Details: OD615, 48 h, at 10 µM, active compounds read high
Outline: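 material = engineered S. cerevisiae DeaD strain | buffer or medium = glucose-based CSMM-D restrictive medium | dosing = one concentration, 10 µM final, 0.25% DMSO | schedule = 4 h pre-growth plus 48 h compound exposure, 30 °C | detection = OD615 absorbance reading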

Compound | growth inhibition
COC(=O)CN(c1ccccc1)S(=O)(=O)c1ccccc1 | -2.47% (inactive)
CCCC(c1c(C)n(C)n(-c2ccccc2)c1=O)c1c(C)n(C)n(-c2ccccc2)c1=O | -13.4% (inactive)
O=C(Cn1cc2c(n1)CCCCC2)NCc1ccccn1 | -16.1% (inactive)
CC(C)n1c(CCCO)nc2ccccc21 | -5.23% (inactive)
O=C(CCCCCN1C(=O)C2C3C=CC(C3)C2C1=O)Nc1nccs1 (stereo not given) | -2.41% (inactive)
O=C(CSc1nc(-c2ccccc2)c(-c2ccccc2)o1)N1CCOCC1 | -15.5% (inactive)
Cc1ccc2c(c1)c1c(n2CC(O)Cn2c(C)nc3ccccc32)C(=O)CCC1 (stereo not given) | -1.9% (inactive)
O=C(Cn1ncc2c(=O)oc3ccccc3c21)N1CCCN(Cc2ccccc2F)C1 | 2.98% (inactive)
Cc1cccc(N2CCN(S(C)(=O)=O)CC2)c1C | -14.1% (inactive)
CCOC(=O)c1c(NC(=O)C2CCCN2S(=O)(=O)c2cccc3nsnc23)sc(C)c1C (stereo not given) | -0.39% (inactive)
COc1ccc(C2N3CC4(C)CN2CC(C)(C3)C4)cc1OC (stereo not given) | -17.4% (inactive)
Cc1ccc(C)c(SCC(=O)OCC(=O)c2ccco2)c1 | -14.6% (inactive)
COc1ccc(-c2nc(CS(=O)(=O)CC(=O)Nc3ccc(Cl)cc3)c(C)o2)cc1 | -7.49% (inactive)
CC(=O)c1ccc(-n2nncc2C)cc1 | -11.6% (inactive)
CN(C)C(=O)CSc1nnc(-c2cccnc2)n1-c1ccccc1 | -5.54% (inactive)
CC1CN(C(=O)c2cc3ccccc3oc2=O)CC(C)O1 (stereo not given) | -3.64% (inactive)
COc1cccc(/C=C2\N=C(SC)SC2=O)c1OC | -7.18% (inactive)
COc1ccc(OC)c(N(CC(=O)O)S(=O)(=O)c2ccc(OC)c(OC)c2)c1 | -11.1% (inactive)
O=C(c1ccc(Br)o1)N1CCN=C1SCc1cccnc1 | -6.34% (inactive)
CCc1n[nH]c2c1/C(=N\O)CC(C)(C)C2 | -1.83% (inactive)

Compound | growth inhibition
CC(=O)C1C(c2ccccc2Cl)NC(=O)NC1(O)C(F)(F)F (stereo not given) | -12.1% (inactive)
CCC(C)NC(=O)CN(c1ccc2c(c1)OCO2)S(=O)(=O)c1c(C)n[nH]c1C (stereo not given) | -7.16% (inactive)
CCOCCn1c(CN(Cc2ccccc2)Cc2ccccc2)nc2c1c(=O)n(C)c(=O)n2C | 12.6% (inactive)
COc1ccc(CN2CCN(c3cccc(C)c3C)CC2)cc1OC | -1.75% (inactive)
CCCc1cc(C(=O)N(C2CCCCC2)C2CCCCC2)no1 | 14.7% (inactive)
CCCCNC(=O)c1cc(-c2ccc(OC)c(OC)c2)on1 | 5.25% (inactive)
O=C(Cn1cnc2c(nnn2-c2ccccc2)c1=O)N1CCCc2ccccc21 | -10.4% (inactive)
CCCCOC(=O)Nc1ccc(N2CCOCC2)cc1 | 2.39% (inactive)
Cc1nc(-c2ccc(S(=O)(=O)N3CCCCCC3)cc2)cs1 | 2.95% (inactive)
Cc1ccc(-n2c(SCC(N)=O)nc3c([nH]c4ccccc43)c2=O)cc1 | -5.78% (inactive)
CCOC(=O)N1CCC(NC(=O)c2ccc3snnc3c2)CC1 | -4.42% (inactive)
CN(CC(=O)NC1CCCc2ccccc21)S(=O)(=O)c1ccc2c(c1)c(=O)n(C)c(=O)n2C (stereo not given) | -10.7% (inactive)
COc1ccc(C2C(C(=O)NC(C)C)c3ccccc3C(=O)N2C)cc1OC (stereo not given) | -13.2% (inactive)
CCOC(=O)c1sc(NC(=O)C2CC2)nc1C | 0.375% (inactive)
N#CC1=C(SCC(=O)Nc2ccccc2)NC(=O)CC1c1ccc(O)cc1 (stereo not given) | -10.5% (inactive)
CCCCNc1cc(=O)n(C)c(=O)[nH]1 | -4.46% (inactive)
CC(=O)Oc1ccc(N2C(=O)C3C(C2=O)C2(C)C=CC3(C)O2)cc1 (stereo not given) | 100% (active)
O=C(O)CCCC(=O)Nc1ccc(Cl)c(Cl)c1 | -2% (inactive)
CC1=C(C(=O)OC(C)C)C(c2ccc(Br)s2)NC(=O)N1C (stereo not given) | -22.3% (inactive)
CCOC(=O)N1CCN(C(=O)c2ccc3c(c2)N(CC)CCS3)CC1 | 2.25% (inactive)

Experiment: doxorubicin toxicity protection in MRP-1 cells – H69AR cells, CellTiter-Glo, duplicate, MRP-1 activator project, pilot screen (AID 807;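 active means viability increase at or above a cutoff of the median across tested compounds plus 3 SD, cut at about 8.5% in these data, passing the limit was not always enough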;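 further: compound pretreatment 18-22 h then 72 h combined with doxorubicin; 0% = doxorubicin alone and 100% = vehicle without doxorubicin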)
Details: H69AR viability with doxorubicin, CellTiter-Glo luminescence; at 10 µM; active compounds read high

Compound | viability increase
COC(=O)CN(c1ccccc1)S(=O)(=O)c1ccccc1 | -0.03% (inactive)
CCCC(c1c(C)n(C)n(-c2ccccc2)c1=O)c1c(C)n(C)n(-c2ccccc2)c1=O | -1.18% (inactive)
O=C(Cn1cc2c(n1)CCCCC2)NCc1ccccn1 | -2.27% (inactive)
CC(C)n1c(CCCO)nc2ccccc21 | -1.64% (inactive)
O=C(CCCCCN1C(=O)C2C3C=CC(C3)C2C1=O)Nc1nccs1 (stereo not given) | -1.31% (inactive)
O=C(CSc1nc(-c2ccccc2)c(-c2ccccc2)o1)N1CCOCC1 | -3.26% (inactive)
Cc1ccc2c(c1)c1c(n2CC(O)Cn2c(C)nc3ccccc32)C(=O)CCC1 (stereo not given) | -0.7% (inactive)
O=C(Cn1ncc2c(=O)oc3ccccc3c21)N1CCCN(Cc2ccccc2F)C1 | -3.74% (inactive)
Cc1cccc(N2CCN(S(C)(=O)=O)CC2)c1C | -0.12% (inactive)
CCOC(=O)c1c(NC(=O)C2CCCN2S(=O)(=O)c2cccc3nsnc23)sc(C)c1C (stereo not given) | 0.59% (inactive)
COc1ccc(C2N3CC4(C)CN2CC(C)(C3)C4)cc1OC (stereo not given) | -0.73% (inactive)
Cc1ccc(C)c(SCC(=O)OCC(=O)c2ccco2)c1 | -3.35% (inactive)
COc1ccc(-c2nc(CS(=O)(=O)CC(=O)Nc3ccc(Cl)cc3)c(C)o2)cc1 | -2.64% (inactive)
CC(=O)c1ccc(-n2nncc2C)cc1 | -3.63% (inactive)
CN(C)C(=O)CSc1nnc(-c2cccnc2)n1-c1ccccc1 | -0.98% (inactive)
CC1CN(C(=O)c2cc3ccccc3oc2=O)CC(C)O1 (stereo not given) | 0.49% (inactive)
COc1cccc(/C=C2\N=C(SC)SC2=O)c1OC | -3.76% (inactive)
COc1ccc(OC)c(N(CC(=O)O)S(=O)(=O)c2ccc(OC)c(OC)c2)c1 | -0.41% (inactive)
O=C(c1ccc(Br)o1)N1CCN=C1SCc1cccnc1 | 2.52% (inactive)
CCc1n[nH]c2c1/C(=N\O)CC(C)(C)C2 | -2.26% (inactive)

Compound | viability increase
CC(=O)C1C(c2ccccc2Cl)NC(=O)NC1(O)C(F)(F)F (stereo not given) | -0.31% (inactive)
CCC(C)NC(=O)CN(c1ccc2c(c1)OCO2)S(=O)(=O)c1c(C)n[nH]c1C (stereo not given) | -1.79% (inactive)
CCOCCn1c(CN(Cc2ccccc2)Cc2ccccc2)nc2c1c(=O)n(C)c(=O)n2C | -2.62% (inactive)
COc1ccc(CN2CCN(c3cccc(C)c3C)CC2)cc1OC | -1.96% (inactive)
CCCc1cc(C(=O)N(C2CCCCC2)C2CCCCC2)no1 | -5.51% (inactive)
CCCCNC(=O)c1cc(-c2ccc(OC)c(OC)c2)on1 | 2.07% (inactive)
O=C(Cn1cnc2c(nnn2-c2ccccc2)c1=O)N1CCCc2ccccc21 | 0.06% (inactive)
CCCCOC(=O)Nc1ccc(N2CCOCC2)cc1 | -0.38% (inactive)
Cc1nc(-c2ccc(S(=O)(=O)N3CCCCCC3)cc2)cs1 | -2.37% (inactive)
Cc1ccc(-n2c(SCC(N)=O)nc3c([nH]c4ccccc43)c2=O)cc1 | -2.14% (inactive)
CCOC(=O)N1CCC(NC(=O)c2ccc3snnc3c2)CC1 | -3.44% (inactive)
CN(CC(=O)NC1CCCc2ccccc21)S(=O)(=O)c1ccc2c(c1)c(=O)n(C)c(=O)n2C (stereo not given) | -3.54% (inactive)
COc1ccc(C2C(C(=O)NC(C)C)c3ccccc3C(=O)N2C)cc1OC (stereo not given) | -0.58% (inactive)
CCOC(=O)c1sc(NC(=O)C2CC2)nc1C | 0.91% (inactive)
N#CC1=C(SCC(=O)Nc2ccccc2)NC(=O)CC1c1ccc(O)cc1 (stereo not given) | -2.43% (inactive)
CCCCNc1cc(=O)n(C)c(=O)[nH]1 | -0.6% (inactive)
CC(=O)Oc1ccc(N2C(=O)C3C(C2=O)C2(C)C=CC3(C)O2)cc1 (stereo not given) | -1.26% (inactive)
O=C(O)CCCC(=O)Nc1ccc(Cl)c(Cl)c1 | -0.13% (inactive)
CC1=C(C(=O)OC(C)C)C(c2ccc(Br)s2)NC(=O)N1C (stereo not given) | 0.85% (inactive)
CCOC(=O)N1CCN(C(=O)c2ccc3c(c2)N(CC)CCS3)CC1 | -0.26% (inactive)
